# m-calpain inh: calpain II (pig) inhibition; inhibition, % at 16 µM; purified calpain II, fluorogenic peptide substrate, 30 min; AID 1236; 0.37% of 220,000 active;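 active = inhibition above about 50%, limit read from the data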
# thrombin 1536: blocks human thrombin protease activity; inhibition, % at 5 µM; P00734; alpha-thrombin, Boc-VPR-AMC fluorogenic substrate cleavage; AID 1046; 0.26% of 220,000 active;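 active = inhibition at or above 40%; inactive = inhibition below 40%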;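 also: 0% = enzyme with no compound and 100% = wells without enzyme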
#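 Test system: human alpha-thrombin; medium: pH 7.5 Tris-saline with Tween 20; times: reaction at room temperature; signal: AMC fluorescence at 355 nm excitation and 460 nm emission; also added: Boc-VPR-AMC substrate, 15 µM final; dosing: one concentration per compound, 5 µM, with 0.2% DMSO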
# hK5 inh: inhibitors of human kallikrein 5; Q9Y337; recombinant hK5, fluorogenic AMC substrate cleavage; inhibition, % at 5 µM; 0.59% of 210,000 active;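 active = inhibition of 40% or more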;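 also: 0% = enzyme controls without compound and 100% = no-enzyme blanks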
# FXIIa inh: inhibitors of human coagulation factor XIIa | P00748 | 0.3% of 220,000 active | AID 800 | purified FXIIa, Boc-QGR-AMC fluorogenic substrate, 2 h | inhibition, % at 5 µM; in the data active = inhibition above about 40%;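 also: 0% = enzyme with no compound and 100% = blank without enzyme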
# Target sequence (P00748 20-372 limits assumed): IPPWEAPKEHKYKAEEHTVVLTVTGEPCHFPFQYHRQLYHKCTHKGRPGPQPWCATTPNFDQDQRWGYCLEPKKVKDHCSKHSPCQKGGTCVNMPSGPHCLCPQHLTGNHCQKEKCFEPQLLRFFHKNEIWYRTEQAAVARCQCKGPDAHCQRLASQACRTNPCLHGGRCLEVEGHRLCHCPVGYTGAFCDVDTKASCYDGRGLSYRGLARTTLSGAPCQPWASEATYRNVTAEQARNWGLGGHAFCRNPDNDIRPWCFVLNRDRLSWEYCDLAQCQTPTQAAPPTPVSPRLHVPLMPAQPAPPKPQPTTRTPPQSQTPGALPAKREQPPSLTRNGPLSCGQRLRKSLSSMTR
# Target sequence (P00748 373-615 limits assumed): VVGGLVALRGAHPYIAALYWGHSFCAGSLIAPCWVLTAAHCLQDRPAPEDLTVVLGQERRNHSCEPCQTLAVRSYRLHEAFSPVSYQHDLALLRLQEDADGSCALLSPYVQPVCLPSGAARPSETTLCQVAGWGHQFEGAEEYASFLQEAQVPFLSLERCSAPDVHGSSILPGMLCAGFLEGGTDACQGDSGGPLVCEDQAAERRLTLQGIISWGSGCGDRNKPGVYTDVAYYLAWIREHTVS
# FXIa inh: blocks human coagulation factor XIa protease activity; P03951; purified FXIa, Boc-Glu-Ala-Arg-AMC fluorogenic substrate; inhibition, % at 5 µM; 0.14% of 220,000 active; AID 798;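 active = inhibition of at least 40%; inactive = inhibition below 40%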;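 also: fluorescence of freed AMC excited at 355 nm; 0% = enzyme without compound and 100% = no enzyme blank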
# Active calls of the source: *; · = no result shown. This is a sample that favours compounds with a hit; in the whole collection about 1.4% have one here.
SMILES,m-calpain inh,thrombin 1536,hK5 inh,FXIIa inh,FXIa inh
COc1ccc(N(C(=O)c2ccco2)S(=O)(=O)c2ccc(F)cc2)cc1,-2,42*,0,14,9
Cc1cc(C)cc(Oc2nc(-c3ccccc3)cc(C)c2S(C)(=O)=O)c1,50*,-2,-1,15,-13
O=C(NCCN1CCOCC1)c1cccn2c(=O)c3c4c(sc3nc12)CCCC4,-48,1,5,5,2
COC(=O)c1cc(NC(=O)c2ccoc2C)cc(C(=O)OC)c1,-13,1,40*,5,2
COC(=O)CNC(=O)CNC(=O)Nc1ccccc1Cl,25,6,41*,7,-3
CN1C(=O)C(O)(c2sc(N)nc2-c2ccccc2)c2ccccc21 (stereo unspecified),-1,13,56*,-3,-2
CN(C)c1ccc(C=C(c2nnnn2-c2ccccc2)c2nnnn2-c2ccccc2)cc1,-9,-9,-15,1,-1
COCC(=O)n1nc(-c2ccc(C)cc2)nc1NCc1ccc(F)cc1,-7,79*,-17,-6,-6
Cc1cccc(NC(=O)c2cnn3ccccc23)c1C,23,-8,0,2,2
Cc1ccc(C(=O)N/N=C\c2c(C)nn(-c3ccccc3)c2Cl)cn1,29,12,41*,10,10
CCOC(=O)C1(Cc2cccc(OC)c2)CCN(CC2CC=CCC2)CC1 (stereo unspecified),-1,-6,-19,3,-6
O=C1CN(CC(=O)N2CCCCC2)c2ccccc2O1,9,-1,-24,6,-4
CCOC(=O)c1cn(Cc2ccccc2)nn1,6,-6,-5,50*,36
Cc1cc(-c2ccco2)n(CC(=O)O)n1,13,-1,115*,-3,-4
CC(C)(C)OC(=O)N1CCC[C@H]1C(=O)N/N=C/c1ccc2ncccc2c1,14,0,-10,7,6
Cc1ccc(-c2c(C)sc(NC(=O)C3C4CCC(O4)C3C(=O)O)c2C(=O)OC(C)C)cc1 (stereo unspecified),-29,3,107*,-3,-7
O=C(Cc1ncc(C(F)(F)F)cc1Cl)NCCc1ccccc1,-1,0,3,9,2
O=C(Nc1ccc(F)cc1)c1ccccc1F,23,-1,0,11,0
O=C(CSc1nc(-c2ccccc2)cs1)Nc1nccs1,19,10,6,13,8
CC(C)=CCCC1(C)C=Cc2c(c(C)cc3c2[nH]c2cc(O)ccc23)O1 (stereo unspecified),-3,8,6,13,6
Cc1c(C#N)c(O)n(CCO)c(=O)c1N=Nc1ccc(S(N)(=O)=O)cc1,10,47*,11,25,27
Cc1cc(Cl)c(S(=O)(=O)NCc2ccccc2)cc1OCC(N)=O,-25,1,-1,11,0
CC(C)c1ccc(CNc2ccc([N+](=O)[O-])cn2)cc1,94*,2,-9,2,-3
CN1C(=O)C(CC(=O)Nc2ccc(F)cc2)N(NC(=O)c2cccc(F)c2)C1=S (stereo unspecified),11,-7,-2,1,0
COc1cccc(OCc2cc(/C=N/Nc3ccc(C(=O)O)cc3)ccc2OC)c1,-12,-5,3,7,0
SMILES,m-calpain inh,thrombin 1536,hK5 inh,FXIIa inh,FXIa inh
O=C(Nc1ccc(N2CCN(C(=O)c3ccco3)CC2)c(Cl)c1)c1cc2ccccc2o1,-35,2,40*,8,-4
CC(C)c1ccc(NC(=O)C2CCN(S(C)(=O)=O)CC2)cc1,1,-3,6,15,3
O=c1[nH]c(CN2CCN(S(=O)(=O)/C=C/c3ccccc3)CC2)nc2cc(Cl)ccc12,-14,-6,-7,2,-3
CCS(=O)(=O)Nc1ccc(C2=NN(S(C)(=O)=O)C(c3cccs3)C2)cc1 (stereo unspecified),-223,-9,1,8,-2
CCOC(=O)n1c(=O)n(Cc2ccccc2)c2ccccc21,-3,1,-4,13,4
CC(C)CC(c1nnnn1C1CCCCC1)N1CCN(c2ncccn2)CC1 (stereo unspecified),25,2,2,-2,0
O=C(CSc1ccc(-c2ccco2)nn1)c1ccccc1,4,-8,-17,11,2
Cc1nn(Cc2ccccc2)c(C)c1/C=N/NC(=O)c1ccccc1O,11,-6,0,4,-1
CC(C1CC2CCC1C2)N1CC(O)=C(c2nc3ccccc3[nH]2)C1=N (stereo unspecified),28,4,27,49*,27
CCOC(=O)c1cc(-c2ccc(C)cc2)n(CC(=O)NCc2ccco2)c1C,19,12,54*,29,7
Clc1ccc(CN2C3=NCCCN3c3ccccc32)cc1Cl,21,-2,-3,3,-4
O=C(NN=C1CCCCCC1)c1cn(-c2ccccc2)nc1-c1ccccc1,31,100*,28,16,14
CCOC(=O)c1c(NC(=O)CSc2nc3cc(Cl)ccc3s2)sc(C(C)=O)c1C,-70,-1,-23,12,7
CCCC(c1nnnn1Cc1cccs1)N1CCN(C2CCCC2)CC1 (stereo unspecified),-20,-4,1,8,2
CCN1CCN(C(=S)NC(C)c2ccccc2)CC1 (stereo unspecified),-3,-4,-20,13,10
COc1ccc(-c2csc(NC(=O)c3ccc(S(=O)(=O)N4CCc5ccccc5C4)cc3)n2)c(OC)c1,-67,-2,-9,4,6
c1ccc(N2CCN(c3nnc(Cc4cccnc4)c4ccccc34)CC2)nc1,-4,5,43*,4,-1
O=C(COc1ccc2ccccc2c1)Nc1ccc(S(=O)(=O)N2CCCCCC2)cc1,24,11,29,24,17
COC(=O)C(C)Sc1nnc(Cc2cc(=O)[nH]c(=O)[nH]2)n1-c1ccc(Cl)cc1 (stereo unspecified),10,24,30,43*,8
CC(=O)NCCNc1ccc([N+](=O)[O-])cn1,17,-8,-12,7,7
COc1cc(C(=O)NC(=S)N(CCc2ccccc2)CCc2ccccc2)cc(OC)c1OC,2,1,-5,10,7
Cc1cc(NC(=O)c2ccc3c(c2)C(=O)N(CCC(C)C)C3=O)no1,53*,-11,-27,-2,-9
CCC(C)[C@@H](NC(=O)OC(C)(C)C)c1nnc(S(=O)(=O)Cc2cccc(C)c2)o1 (stereo partly specified),18,51*,0,17,31
CCOC(=O)C1=C(CNCCc2ccc(Cl)cc2)NC(=O)NC1c1ccc2c(c1)OCO2 (stereo unspecified),53*,-5,-23,-10,4
Cc1ccc(C)c(C(=O)c2c(C)nc3sccn23)c1,21,22,44*,26,4
SMILES,m-calpain inh,thrombin 1536,hK5 inh,FXIIa inh,FXIa inh
O=C(Nc1ccc(F)cc1)C(=O)c1c(O)[nH]c2ccc([N+](=O)[O-])cc12,57*,2,0,10,4
Cn1c(CN2CCCCC2)nc2cc(NS(=O)(=O)c3ccc(Cl)cc3)ccc21,31,76*,3,17,5
O=C(NC(CSSCC(NC(=O)c1ccccc1)C(=O)O)C(=O)O)c1ccccc1 (stereo unspecified),-16,-4,0,7,5
COc1ccccc1-n1cc(CN2CCN(C3CCCCC3)C(CCO)C2)cn1 (stereo unspecified),-12,-9,-11,1,-8
O=C1CC(O)(C(F)(F)F)Oc2c1ccc1ccccc21 (stereo unspecified),-200,30,93*,15,8
COc1cc(C(=O)NC(=S)N(C)Cc2ccccc2)cc(OC)c1OC,16,19,36,26,101*
